This passage reports Activity and LD50 results from ChEMBL document CHEMBL4041468, “Effects of Koumine on Adjuvant- and Collagen-Induced Arthritis in Rats” (J Nat Prod, 2016).

Activity calls are given as the source filed them.

Series [1] deals with Rattus norvegicus. Kind of series: Antiarthritic activity in Lewis rat Freund's adjuvant-induced arthritis model assessed as reduction in mechanical allodynia in contralateral hind paw at 0.6 to 15 mg/kg, ig administered through gavage pretreated for 1 hr followed by adjuvant challenge and subsequent treatment for 9 days measured alternate days up to 24 days post dose. The class given is functional, organism-based. The method, boiled down:
(§1)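 Lewis rats with CFA-induced arthritis (0.1 mL intradermal, right hind paw), gavaged 1 h before induction and daily for 9 d. Mechanical withdrawal threshold measured 1 h after dosing. Rats habituated 30 min in individual cubicles; von Frey filament applied upward to the centre of each hind paw until withdrawal, maximum 55 g. Repeated twice at 10 min intervals; ipsilateral and contralateral paws recorded separately. n = 10; two-way ANOVA.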

The subject of series [2] is Rattus norvegicus. Kind of series: Antiarthritic activity in Lewis rat Freund's adjuvant-induced arthritis model assessed as reduction in arthritis index score at 15 mg/kg, ig administered through gavage pretreated for 1 hr followed by adjuvant challenge subsequent treatment for 9 days measured alternate days up to 24 days post dose. The class given is functional, organism-based. Put shortly:
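Female Lewis rats (8 weeks old) given a single intradermal injection of 0.1 mL CFA (heat-killed M. tuberculosis in paraffin oil) into the right hind paw. Gavage dosing in sterile saline 1 h before induction and daily for 9 d. Arthritis index scored (the paper reports the 18 d reading). n = 10 per group; Kruskal−Wallis with Dunn's test.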

Series [3] concerns Rattus norvegicus. Kind of series: Antiarthritic activity in Wistar rat type-2 collagen-induced arthritis model assessed as reduction in cartilage degeneration in joints at 15 mg/kg, ig via gavage administered 10 consecutive days starting from day 20 post type-2 collagen injection by hematoxylin and eosin staining based light microscopy. The class given is functional, organism-based. Put shortly: (§2)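 CIA in male Wistar rats (chicken CII emulsion, two intradermal injections 7 d apart); daily gavage for 10 d from day 20. After treatment, hind limbs X-rayed. Left hind paw joints fixed in 10% formalin, decalcified in 10% EDTA for 28 d at 4 °C, paraffin-embedded, sectioned at 5 μm, H&E-stained and examined by light microscopy at 100×.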

Series [4] relates to Rattus norvegicus. Kind of series: Antiarthritic activity in Wistar rat type-2 collagen-induced arthritis model assessed as reduction in joint tissue TNF-alpha level at 15 mg/kg, ig via gavage administered 10 consecutive days starting from day 20 post type-2 collagen injection by ELISA method. The class given is functional, organism-based. The method, boiled down:
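CIA Wistar rats dosed by gavage daily for 10 d from day 20 post first CII injection. Trunk blood serum stored at −70 °C. Right hind paw joint tissue homogenized at 200 mg/mL in PBS with 50 U/mL aprotinin, then centrifuged at 3000 rpm for 20 min at 4 °C. IL-1β and TNF-α quantified by ELISA kits in serum and supernatant. n = 10; one-way ANOVA with SNK.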
In general terms: In an ELISA, binding on a coated surface is turned into a signal by an enzyme label.

In series [5] the test system is Rattus norvegicus. Kind of series: Antiarthritic activity in Wistar rat type-2 collagen-induced arthritis model assessed as reduction in bone erosion at 0.6 to 15 mg/kg, ig via gavage administered 10 consecutive days starting from day 20 post type-2 collagen injection by X-ray method. The series is classed as functional, organism-based. The method, boiled down: as §2

For series [6], the system named is Rattus norvegicus. Kind of series: Antiarthritic activity in Wistar rat type-2 collagen-induced arthritis model assessed as reduction in IL-1beta mRNA expression at 15 mg/kg, ig via gavage administered 10 consecutive days starting from day 20 post type-2 collagen injection by qPCR analysis. The series is classed as functional, organism-based. The method, boiled down: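 Male Wistar rats (7 weeks old) given chicken CII (2 mg/mL in 0.1 M acetic acid) emulsified 1:1 in BCG/IFA adjuvant, two intradermal 0.3 mL injections 7 d apart. Gavage in saline daily for 10 d from day 20. Total RNA from ankle synovial tissue homogenate, reverse transcribed, qPCR in triplicate. Fold change vs blank control by 2−ΔΔCt.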
For orientation: Real-time PCR tracks product formation cycle by cycle.

In series [7] the test system is Rattus norvegicus. Kind of series: Antiarthritic activity in ig dosed Lewis rat Freund's adjuvant-induced arthritis model assessed as reduction in mechanical allodynia in ipsilateral hind paw administered through gavage pretreated for 1 hr followed by adjuvant challenge and subsequent treatment for 9 days measured alternate days up to 24 days post dose. The series is classed as functional, organism-based. Put shortly:
as §1

Series [8] is described as follows: Toxicity in ig dosed Wistar rat measured 30 mins after administration via gavage at 4 h intervals during first 24 hrs and twice a day thereafter over the next 13 days. The class given is organism-based. As to conditions: in vivo, po. The method, boiled down:
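OECD 425 up-and-down procedure in ten 7-week-old male Wistar rats, fasted overnight. Single gavage dose at 10 mL/kg, starting at 300 mg/kg with a progression factor of 1/0.75. Survival checked at 30 min, every 4 h for 24 h, then twice daily for 13 d. LD50 reported with a 95% confidence interval.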

Usually LD50 stands for the dose expected to kill half of the subjects tested.

For `C=C[C@@]12CN(C)[C@H]3C[C@]14C(=Nc1ccccc14)[C@H]1C[C@@H]2[C@@H]3CO1`, the result in the series with Rattus norvegicus [1] was inactive. The outcome in the series with Rattus norvegicus [2], in the series on Rattus norvegicus [3], with Rattus norvegicus [4], in the series on Rattus norvegicus [5] and in the series on Rattus norvegicus [6] was Active. The Activity result in the series with Rattus norvegicus [7] is “Dose-dependent effect”. In series [8], this compound came in with an LD50 at 14 days of 300 mg/kg.
